# SDO1 yeast rescue: compounds rescuing growth of sdo1-depleted yeast, bone marrow failure model | S. cerevisiae sdo1-depleted JHY4D growth rescue, OD600 30 h; stronger effect = higher value; pdr5 snq2 efflux-pump mutant strain | z-score at 10 µM | 140,000 tested, 0.21% active;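 active means z-score above 3 at both the 24 hr and the 30 hr optical density reads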;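 further: z-score against mean and SD of all compound wells on the same plate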
# FLuc stim CS: affects firefly luciferase, flagging false hits in luciferase stimulation screens | P08659 | 200,000 tested, under 10 active | AID 1027 | ATPlite luciferase biochemical, luminescence, 10 min; 0 = ATP-free wells, 1 = DMSO control | activation factor at 10 µM;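 active means luciferase activation factor, scaled between plate controls, of at least 2 with compound at 10 µM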
# Target sequence (P08659 whole entry, looked up): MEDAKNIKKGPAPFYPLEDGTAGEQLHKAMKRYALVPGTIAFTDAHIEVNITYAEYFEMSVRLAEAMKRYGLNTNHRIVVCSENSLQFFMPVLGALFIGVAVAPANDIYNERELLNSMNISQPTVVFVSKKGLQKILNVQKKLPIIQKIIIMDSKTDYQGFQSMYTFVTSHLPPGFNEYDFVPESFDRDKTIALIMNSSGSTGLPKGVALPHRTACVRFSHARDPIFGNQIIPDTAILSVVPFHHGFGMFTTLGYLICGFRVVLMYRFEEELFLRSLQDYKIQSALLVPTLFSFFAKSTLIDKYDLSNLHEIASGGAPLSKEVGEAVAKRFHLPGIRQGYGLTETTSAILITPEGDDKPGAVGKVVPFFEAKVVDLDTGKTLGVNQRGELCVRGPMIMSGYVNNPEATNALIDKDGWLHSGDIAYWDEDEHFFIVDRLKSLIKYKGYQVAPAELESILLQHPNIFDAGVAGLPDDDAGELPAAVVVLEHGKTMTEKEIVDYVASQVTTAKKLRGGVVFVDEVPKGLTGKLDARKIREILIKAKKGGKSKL
#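 Material: Luciferase/luciferin reagent mix; Doses: test compounds dosed from 2 mM stocks in 100% DMSO; Schedule: 10 min incubation after luciferase reagent addition, room temperature; Measured by: luminescence from luciferase reaction; Read-out: luminescence gain marking luciferase activators.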
# NF-kB neuron act: raises NF-kB expression in human neuronal cells | 190,000 tested, 1.6% active | fold change at 12.5 µM | NF-kB reporter expression; stronger effect = higher value | AID 1239; in the data active means fold change above about 3.3
# FLuc inhib CS: counter-screen for luciferase assay inhibitors: firefly luciferase inhibition; P08659; ATPLite firefly luciferase biochemical luminescence, 10 min; inhibition, % at 10 µM; 200,000 tested, 1.5% active;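 active means inhibition above about 50% when tested at 10 µM, limit read from the data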
# STAT1 act: STAT1 signaling activation. NIH 3T3 STAT1-luciferase reporter, IFN-gamma, luminescence; 100% = IFN-gamma alone, no compound. activation (% of control), % at 5.5 µM. 200,000 tested, 2.6% active;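 active means activation above the screen-wide mean activation plus 3 SD, cut at about 130% in these data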;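 further: raw ratio to IFN-gamma control signal so 100% means no change and 0% no light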
# APP 5'UTR act: APP 5'UTR luciferase reporter activation. activation, % at 2 µM. 190,000 tested, 1% active. SH-SY5Y APP 5'UTR luciferase reporter, luminescence; zero percent = DMSO vehicle wells. AID 1276;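 active means activation above a set limit, based on mean plus 3 SD of controls, cut at about 140% in these data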
# STAT1 activ conf: confirmation of STAT1 signaling activators; shares compounds with STAT1 act; NIH 3T3 STAT1-luciferase reporter, IFN-gamma potentiation, luminescence; 100% = IFN-gamma EC80 alone, no compound; activation (% of control), % at 5.7 µM; 1,200 tested, 97% active; AID 1262;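 active means activation above a set limit carried over from the earlier primary STAT1 screen, cut at about 140% in these data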;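 further: simple ratio to median IFN-gamma plus DMSO wells so 0% means no light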
# NFkB act: NF-kappaB activation in STAT1 activator counter-screen. AID 1306. HEK293T NF-kB luciferase reporter, TNF-alpha stimulated, luminescence; 100% = TNF-alpha with vehicle only. activation (% of control), % at 5.7 µM. shares compounds with STAT1 act. 1,200 tested, 43% active;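 active means activation above the mean of solvent-only control wells plus 3 SD, set per campaign, cut at about 130% in these data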;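 further: TNF-alpha given at a submaximal dose yielding about 80% of full reporter signal; values are well signal over median control so 100% means no change and 0% no light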
# STAT3 act 2: activates human STAT3, counter-screen to STAT1 activators | shares compounds with STAT1 act | U3A cells STAT3-luciferase reporter, IL-6, luminescence; cells lack STAT1; 100 = IL-6 alone, no compound effect | activation (% of control), % at 5.7 µM | 1,200 tested, 46% active | AID 1316;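 active means activation above the solvent-only control well mean plus 3 SD, set per plate batch, cut at about 110% in these data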;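 further: 0% = no luminescence and 100% = median IL-6 plus DMSO wells; higher means more STAT3 reporter activation so hits are non-selective activators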
# The depositor's hits bear a star; / = no result given. Rows were chosen to be rich in hits. Some 4.3% of all compounds tested hit in one or more screens of this group.
SMILES,SDO1 yeast rescue,FLuc stim CS,NF-kB neuron act,FLuc inhib CS,STAT1 act,APP 5'UTR act,STAT1 activ conf,NFkB act,STAT3 act 2
COc1ccc(Nc2ncnc3c2oc2ccccc23)cc1,0.07,0.9,3.4*,8,163*,117,204*,134*,104
Cc1ccc(C)c(S(=O)(=O)NCc2ccc(C(=O)N3CCC(Cc4ccccc4)CC3)cc2)c1,-1.6,1,0.7,-4,98,-2,/,/,/
CCC(C)NS(=O)(=O)c1ccc(S(=O)(=O)N2CC=C(c3ccc(F)cc3)CC2)cc1 (configuration not stated),-1.6,1,0.97,-3,99,10,/,/,/
COc1ccc(C(=O)CSc2nnc(CNC(=O)c3ccc(OC)cc3)n2C)cc1,0.86,1,1,-1,99,13,/,/,/
CCOC(=O)c1c(C)n2c3c(cc(C)cc13)CCC2,/,1,1.3,0,99,10,/,/,/
CCOC(=O)C1CN(S(C)(=O)=O)c2cc(CC(=O)OC)ccc2O1 (configuration not stated),/,0.9,1.1,8,107,-3,/,/,/
CCO[C@@H]1OC(C(=O)NCc2ccccc2)=C[C@H](c2coc3ccccc3c2=O)[C@H]1CCCO,/,1,1.2,-3,106,-24,/,/,/
Clc1ccc(Nc2nc(-c3cccnc3)cs2)cc1,-0.55,0.9,1.9,8,116,47,/,/,/
COC(=O)c1ccccc1NC(=O)N1CCN(c2ccc(F)cc2)CC1,/,1.1,1.1,-8,101,4,/,/,/
N#CC1CC(c2ccccc2)=NN1c1ccccc1[N+](=O)[O-] (configuration not stated),/,0.9,1.1,12,156*,67,155*,129,124*
Cc1nc2cc(NC(=O)N3c4ccccc4CC3C)ccc2n1C (configuration not stated),0.33,0.1,4*,86*,151*,/,218*,132,132*
CC(C)COc1ccc(-c2cc(C(=O)NN)[nH]n2)cc1,0.21,0.9,1.7,7,153*,33,128,112,107
O=C(NCCc1ccccc1)c1ccccc1NC(=O)C1CC=CCC1C(=O)O (configuration not stated),-0.3,1,1.8,2,152*,36,133*,125,108
C=CCNc1nc(-c2ccc(Cl)cc2)cs1,-0.84,0.6,7.5*,42,182*,166*,215*,141*,99
Cc1ccc2[nH]c(-c3cccc(N)c3)cc2c1,-0.32,0.8,3.3,16,183*,152*,213*,146*,104
Nc1nc(-c2ccc(Cl)cc2)nnc1-c1ccc(Br)cc1,/,0.7,3.8*,28,165*,194*,191*,143*,105
Cc1nonc1C1CCCN1C(=O)c1cc(COc2ccc(F)cc2F)on1 (configuration not stated),/,1,2.7,-2,168*,101,183*,137*,110
CSc1ccc(/C=N/n2c(C)nnc2C)cc1,/,1.1,1.2,-9,88,-10,/,/,/
O=C(Oc1ccc(-c2cnc3ccccc3n2)cc1)c1ccco1,1.1,0.6,2.7,38,155*,80,190*,103,102
Cc1c(/C=C/C(=O)c2ccccc2)cnn1C,0.36,0.6,2.6,42,107,81,/,/,/
Cc1cc(N(C)/N=C/c2ccccc2)nc(-c2ccccc2O)n1,/,1,1.1,-2,103,24,/,/,/
Cc1nc2ncnn2c(C)c1CCC(=O)N1CCCCC1,0.32,1.1,1,-6,100,/,/,/,/
COc1cccc(-c2ccc(SCc3ccccn3)nn2)c1,/,0.5,3.2,46,126,81,/,/,/

# Screens from PubChem.
